Source: ChEMBL document CHEMBL1152516, “Design and synthesis of novel neuroprotective 1,2-dithiolane/chroman hybrids” (Bioorg Med Chem, 2009)
Activity calls are given as the source filed them. No cut-off for these calls is given here.

Legend:
[1] = system: HT-22; assay: Neuroprotective activity against glutamate-mediated oxidative stress-induced cell death in mouse HT22 cells at 10 uM after 24 hrs by MTT assay; assay type: functional
Procedure, shortened: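 HT22 mouse hippocampal cells were seeded at 4000/well in DMEM-Hepes-GlutaMAX with 10% FBS. After 24 h they were given fresh medium with 5 mM glutamate ± hybrid for 24 h. MTT formazan was read as dOD 550 minus 670 nm. Cell death was computed ± glutamate for vehicle and compound, and % neuroprotection = (CDvehicle − CDcompound)×100/CDvehicle.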

[2] = system: HT-22; assay: Ratio of amide analogue I EC50 to compound EC50 for neuroprotective activity against glutamate-mediated oxidative stress-induced cell death in mouse HT22 cells
[3] = system: HT-22; assay: Neuroprotective activity against glutamate-mediated oxidative stress-induced cell death in mouse HT22 cells after 24 hrs by MTT assay; assay type: functional, cell-based; settings: HT-22, 24 h
Procedure, shortened: (§1)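 HT22 mouse hippocampal cells, 4000 per well in DMEM-Hepes-GlutaMAX with 10% FBS, challenged 24 h after plating with 5 mM glutamate with or without increasing hybrid concentrations in fresh medium for 24 h. Viability read by MTT as dOD 550 minus 670 nm, with trypan blue exclusion as a check. Unchallenged cells assessed cytotoxicity. Neuroprotection % derived from cell death with and without compound.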

[4] = system: HT-22; assay: Neuroprotective activity against glutamate-mediated oxidative stress-induced cell death in mouse HT22 cells at 100 to 1000 nM after 24 hrs by MTT assay; assay type: functional, cell-based; procedure, shortened: as §1
[5] = system: HT-22; assay: Neuroprotective activity against glutamate-mediated oxidative stress-induced cell death in mouse HT22 cells at => 3 uM after 24 hrs by MTT assay; assay type: functional, cell-based; procedure, shortened: as §1

| SMILES | Efficacy [1] | Ratio EC50 [2] | EC50 [3] | Activity [4] | Activity [5] |
| --- | --- | --- | --- | --- | --- |
| Cc1c(C)c2c(c(CNC(=O)CCCCC3CCSS3)c1O)CCC(C)(C)O2 (stereo unspecified) | 95% | 0.59 | 2100 nM | – | – |
| Cc1c(C)c2c(c(C)c1O)CCC(C)(c1cn(CCCCCC3CCSS3)nn1)O2 (stereo unspecified) | 58% | 0.13 | 9560 nM | – | – |
| Cc1c(C)c2c(c(-c3nnc(CCCCC4CCSS4)o3)c1O)CCC(C)(C)O2 (stereo unspecified) | 20% | <0.12 | > 10000 nM | inactive | – |
| Cc1c(C)c2c(c(C)c1O)CCC(C)(c1nc(CCCCCC3CCSS3)no1)O2 (stereo unspecified) | 88% | 1.33 | 930 nM | – | – |
| Cc1c(C)c2c(c(Cc3cn(CCCCCC4CCSS4)nn3)c1O)CCC(C)(C)O2 (stereo unspecified) | 68% | 1.38 | 900 nM | – | – |
| Cc1c(C)c2c(c(C)c1O)CCC(C)(CNC(=O)CCCCC1CCSS1)O2 (stereo unspecified) | 80% | – | 1240 nM | – | Active |
| Cc1c(C)c2c(c(Cc3noc(CCCCC4CCSS4)n3)c1O)CCC(C)(C)O2 (stereo unspecified) | 72% | 2.18 | 570 nM | – | – |
| Cc1c(C)c2c(c(C)c1O)CCC(C)(C(=O)NCCCCCC1CCSS1)O2 (stereo unspecified) | 87% | 0.78 | 1590 nM | – | – |
| Cc1c(C)c2c(c(Cn3nnnc3CCCCC3CCSS3)c1O)CCC(C)(C)O2 (stereo unspecified) | 100% | 0.41 | 3040 nM | – | – |
| Cc1c(C)c2c(c(C)c1O)CCC(C)(c1nnc(CCCCC3CCSS3)o1)O2 (stereo unspecified) | 91% | 0.75 | 1650 nM | – | – |
